From PubChem BioAssay
Rows were chosen to be rich in hits. Some 4.8% of all compounds tested hit in one or more screens of this group.
CSC inhib: blocks cancer stem cells; AID 2717; actives 1.1% (n = 300,000); cancer stem cell-like cells viability, luminescence; inhibition, % at 7.5 µM; in the data active = inhibition above about 75%; tested in HMLE shEcad cells
Beta apoptosis: beta cell apoptosis inhibition; protection from apoptosis, % (concentration not given with the values); AID 435005; INS-1E cytokine-induced death, ATP luminescence, 48 h; percent of positive-control rescue, neutral wells zero; actives 0.8% (n = 300,000);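 active = Every replicate reaches about 75%, or at least half do and their mean reaches it too, limit read from the data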;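 note: higher means more ATP so stronger rescue from cytokine killing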
Efflux pump mplx: inhibitors of Candida antifungal efflux pumps expressed in yeast | S. cerevisiae Candida pump triplex, Nile Red efflux | AID 485275 | inhibition, % at 10 µM | actives 0.44% (n = 330,000);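 active = plate passing quality check with inhibition over a set limit, or well fluorescence over plate mean plus 4 SD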;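 note: Nile Red retained in pooled yeast measured as flow cytometry median fluorescence; higher means more Nile Red kept so more efflux inhibition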
SUMO Mot1 rescue: inhibitors of SUMOylation pathway: yeast Mot1-301 growth rescue. actives 1% (n = 320,000). AID 2716. S. cerevisiae Mot1-301 growth rescue, ATP luminescence, 38.5C; percent above DMSO median, 100 means doubled. growth rescue, % at 18.8 µM;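 active = every valid replicate shows activation above 250% relative to neutral control wells; inactive = the rest, any valid replicate at or below 250%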
T cruzi inh: blocks replication of Trypanosoma cruzi; T. cruzi beta-gal in NIH3T3, luminescence, 90 h; AID 1885; inhibition, % (test concentration not listed); actives 1.4% (n = 300,000);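 active = mean inhibition across valid replicates above about 55%, limit read from the data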;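 note: signal also drops with host cell toxicity which is not excluded here; higher percent means less beta-gal luminescence so fewer parasites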
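System: mouse NIH/3T3 fibroblasts infected with β-gal-expressing T. cruzi Tulahuen C4 / Input: NIH/3T3 cells, 5,000 per well / Buffer or medium: Low-serum DMEM with 2% FBS / Probe or stimulus: 5000 reporter trypomastigotes per well / Schedule: ≥90 h infection period, 3 h prior cell attachment / Measured by: GalScreen luminescence, 60 min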
WT yeast gro inh: growth inhibition of WT yeast, mitochondrial fusion screen; mitochondrial fusion phenotypic screen, WT strain; inhibition, % at 10 µM; actives 2.1% (n = 190,000); in the data active = inhibition above about 58%; tested in S. cerevisiae
Numbers stand for hits; n = inactive; u = inconclusive; x = no result shown.

SMILES	CSC inhib	Beta apoptosis	Efflux pump mplx	SUMO Mot1 rescue	T cruzi inh	WT yeast gro inh
COc1cc(SC)ccc1C(=O)NCC1CCCO1 (stereo unspecified)	n	n	n	n	n	86
CCOc1ccc(OCC(O)CNC2CCN(Cc3ccccc3)CC2)cc1 (stereo unspecified)	n	n	n	n	57	n
CCOC(=O)Cn1c(=S)[nH]c2c(oc3ccc(Cl)cc32)c1=O	n	n	n	x	n	n
CCN1C(=C(C#N)C#N)C=Cc2cc(C)ccc21	n	n	n	n	n	n
C[C@H](NC(=O)[C@H]1N2C(=O)c3ccccc3C2SC1(C)C)C(=O)NCC1CCCO1 (stereo partly specified)	n	n	n	n	n	x
COc1cc2c(cc1NC(=S)Nc1cccc3ccccc13)oc1ccccc12	n	n	n	n	n	69
Nc1ccccc1C(=O)NNC1=C(C(=O)C(F)(F)F)CCC1	n	n	n	n	n	x
CCCc1cc(C(=O)OCC(=O)N2CCN(c3ccc(OC)cc3)CC2)sc1C	n	n	n	n	x	x
COc1ccccc1CN1CCN(Cc2nc(Cc3ccccc3)no2)CC1	n	n	n	n	63	n
Cc1cccc2c(C(=O)N3CCN(c4ccccc4)CC3)cc(-c3ccncc3)nc12	n	n	n	n	n	x
Cc1nc2sccn2c(=O)c1S(=O)(=O)N1CCN(c2ccc(F)cc2)CC1	n	n	n	n	n	x
CCC1CCCCN1C(=O)N[C@@H](Cc1ccccc1)C(=O)O (stereo partly specified)	n	n	n	n	n	n
COC(=O)C(C)Sc1nc2ccsc2c(=O)n1Cc1ccccc1 (stereo unspecified)	n	n	n	n	n	x
O=C(COC(=O)COc1ccccc1F)NCc1ccco1	x	n	n	n	x	x
Cc1ccc2cc(CN(Cc3cccs3)C(=O)c3ccco3)c3nnnn3c2c1C	n	n	n	n	n	58
O=C(Nc1ccc(S(=O)(=O)N2CCCC2)cc1)c1cccc(OC(F)F)c1	n	n	n	n	n	x
CC(C)COc1ccc(CNC(=S)N/N=C/c2ccc([N+](=O)[O-])cc2)cc1	n	n	n	n	n	n
COc1ccc(C(=O)CCS(=O)(=O)c2ccc(C)cc2)cc1OC	n	n	n	n	n	x
C/C=C/c1ccc(OCCCCN2CC(C)CC(C)C2)c(OC)c1 (stereo unspecified)	n	n	n	n	54.7	n
Cc1ccc(NC(=S)N(CCCN2CCCC2)Cc2cccn2Cc2ccc(Cl)cc2)cc1Cl	144	n	n	n	n	77
COc1ccc(NC(=O)c2ccc([N+](=O)[O-])s2)c([N+](=O)[O-])c1	n	n	n	n	63.8	n
Cc1c(C2(O)CCCCC2)[nH]c2cc(C(F)(F)F)ccc12	u	n	n	n	x	x
CCCCCCCCOC(=O)C[N+](C)(C)C/C=C(/C)Cl	n	n	n	n	n	n
COc1ccc(/C=C/C(=O)NC(=S)NNC(=O)c2cnccn2)cc1	98	76	n	n	65	x
Cc1cccc(-n2ncc3c(N(C)Cc4ccccc4)ncnc32)c1	n	n	n	n	n	70
SMILES	CSC inhib	Beta apoptosis	Efflux pump mplx	SUMO Mot1 rescue	T cruzi inh	WT yeast gro inh
Cc1cc(=O)n2[nH]c(-c3ccccc3)cc2n1	n	n	n	n	n	n
CCOc1ccc(C(=O)c2ccc([N+](=O)[O-])cc2Cl)cc1	n	n	n	n	60	n
C=CCn1c(C)cc(C(=O)COC(=O)c2ccc(N)c([N+](=O)[O-])c2)c1C	n	n	n	771	n	n
CN1CCN(CC(=O)Nc2ccc([N+](=O)[O-])cc2Br)CC1	n	n	n	n	n	n
COc1cc(CNC2CCCCCC2)cc(OC)c1O	x	x	n	n	n	n
CCN(CCCNC(=O)CCCOc1cc(=O)n(C)c2ccccc12)Cc1ccccc1	n	n	n	n	55	n
COc1ccc(C(=O)n2ccc(C)n2)cc1Br	x	x	x	x	x	n
S=C(NCCSCc1ccccc1Cl)Nc1ccccc1	n	n	n	n	n	66.6
CCOc1cc(/C=C2\CN(C)C/C(=C\c3ccc(O)c(OCC)c3)C2=O)ccc1O	105	n	n	n	62	x
CN(C)C(=O)CCc1ccc2c3c([nH]c2c1)[C@]1(CCC2CCCC2)[C@@H](C(=O)N2CCOCC2)C[C@H](CC(=O)NC(C)(C)C)C(=O)N1CC3	x	x	n	x	x	x
N#CC1(NC(=O)Cn2ncc(Cl)c(Cl)c2=O)CCCCC1	n	n	n	n	62.7	x
O=C(Nc1ccc(Cl)c(Cl)c1)Nc1nnc(CC2=CCCCC2)s1	n	84	n	n	n	n
COc1cc(NC(=O)COC(=O)/C=C/c2ccccc2Cl)cc(OC)c1	n	n	n	n	n	n
COc1ccc2sc(-c3ccc(N(C)C)cc3)c(C#CCCO)c2c1	122	n	n	n	x	x
COc1ccc(S(=O)(=O)N2CCCC(C(=O)NCCN3CCOCC3)C2)cc1C (stereo unspecified)	x	n	n	318	n	x
CC(C)n1cnc2c(NCc3ccccc3)cc(N[C@H](C)CO)cc21	124	114	n	n	x	x
CCCCCc1n[nH]c2c1CCCC2	n	n	n	n	n	x
O=C(Nc1nc(-c2ccccn2)cs1)c1cccc(-n2cnnn2)c1	n	76	n	n	63	x
O=C1CC(c2ccccc2Cl)C2=C(COC2=O)N1 (stereo unspecified)	n	n	n	x	n	n
COc1cc2c(cc1OC)C(C)N(C(=O)C1COc3ccccc3O1)CC2 (stereo unspecified)	n	n	n	755	n	n
O=C(CSCC(=O)OCn1nnc2ccccc2c1=O)Nc1ccc(Cl)cc1	n	n	n	n	n	69.9
Cc1cc(C(=O)N/N=C/c2ccc([N+](=O)[O-])o2)c(C)o1	n	n	n	n	n	x
Oc1ccc(N=C/C=C/c2ccc(Br)cc2)cc1-c1nc2ccccc2s1	n	n	n	n	n	n
CCOC(=O)c1ccc(S(=O)(=O)N2CCN(Cc3cc4c(cc3O)OCO4)CC2)cc1	x	n	n	n	x	x
O=C(c1cccc(Cl)c1)c1nn(-c2ccccc2)c(=O)cc1C(F)(F)F	n	107	n	n	n	n
CC(C)Cn1c(CN2CCN(c3ccccc3F)CC2)nc2c1c(=O)[nH]c(=O)n2C	n	x	n	n	n	n
CCNc1nc(NC(C)(C)C)nc(N2CCCCC2)n1	n	n	n	n	n	78
CCOC(=O)Cc1ccc(NCc2ccc(Cl)cc2)cc1	n	n	n	n	56	n
